# High-throughput results deposited in PubChem by several laboratories.
# B2AR ag = agonists of human beta-2 adrenergic receptor inducing internalization | Am2.2-beta2AR cells, FAP receptor internalization, flow cytometry | AID 504454 | hit rate 0.43% among 340,000 | P07550 | response, % (concentration not given with the values);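 active = response above a set limit, near 3 SD of response in nonfluorescent compounds, cut at about 42% in these data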
# Target sequence (P07550 whole entry, looked up): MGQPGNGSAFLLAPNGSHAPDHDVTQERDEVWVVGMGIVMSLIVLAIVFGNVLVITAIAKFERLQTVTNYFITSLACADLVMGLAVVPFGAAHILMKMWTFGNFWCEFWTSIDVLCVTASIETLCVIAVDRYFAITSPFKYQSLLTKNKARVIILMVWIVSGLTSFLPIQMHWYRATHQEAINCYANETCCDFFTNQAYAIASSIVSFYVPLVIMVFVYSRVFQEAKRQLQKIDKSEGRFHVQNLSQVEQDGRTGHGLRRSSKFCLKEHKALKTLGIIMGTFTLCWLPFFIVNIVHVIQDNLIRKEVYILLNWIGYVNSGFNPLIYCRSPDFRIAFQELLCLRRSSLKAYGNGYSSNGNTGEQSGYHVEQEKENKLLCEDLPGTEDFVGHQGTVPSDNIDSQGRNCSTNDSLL
# CHOP inh = inhibitors of CHOP induction in ER stress response. inhibition, % at 10 µM. CHO-K1 CHOP-promoter luciferase, tunicamycin-induced, 15-18 h. hit rate 3.8% among 220,000;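 active = compounds that reduced the stress-induced luciferase reporter signal by more than about 70% of percent inhibition, limit read from the data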;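 also: 0% = tunicamycin plus vehicle and 100% = wells without tunicamycin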
# CHOP UPR activ = activators of apoptotic arm of unfolded protein response (CHOP) | activation, % at 10 µM | hit rate 0.34% among 330,000 | AID 449763 | CHO-CHOP luciferase reporter, UPR activation, luminescence; percent of tunicamycin response over DMSO baseline;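 active = at 10 µM dose, activation of 40% or more, normalized to positive control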;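 also: 100% = tunicamycin at 10 µg/mL and 0% = DMSO alone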
#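 Material: CHO-CHOP cells, stable luciferase reporter of PERK-eIF2a-CHOP signalling; quantity: 500 reporter cells seeded per well; buffer or medium: F12 medium containing 10% fetal bovine serum; compound: one dose, 10 µM in 0.5% DMSO; incubation: 6 h compound treatment, 37 °C; measured by: Steady-Glo luciferase luminescence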
# XBP1 UPR activ = activators of adaptive arm of unfolded protein response (XBP1); CHO-XBP1 luciferase reporter, IRE1-XBP1 UPR activation, luminescence; percent of tunicamycin response, DMSO as zero; hit rate 0.33% among 330,000; AID 463104; activation, % at 20 µM;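 active = versus positive control, 20 µM dose yields 30% or more activation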;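 also: 100% = tunicamycin at 10 µg/mL and 0% = DMSO only wells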
#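 Material: CHO-XBP1 cells stably carrying IRE1-XBP1-driven luciferase reporter | Medium: F12 with 10% serum | Compound dosing: 20 µM single concentration, DMSO 1% | Incubation: Overnight seeding at 37 °C, 6 h compound treatment at 37 °C | Detection: Steady-Glo luminescence read | Read-out basis: % activation of reporter signal versus tunicamycin and DMSO controls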
# VLA-4 inh = inhibition in a human VLA-4 binding assay; VLA-4 expressing cells, ligand binding flow cytometry; inhibition, % (about 7 µM as worked out from the volumes in the protocol); P13612; hit rate 0.2% among 330,000; in the data active = inhibition above about 50%
# CHOP inh conf = confirmation of CHOP induction inhibitors; shares compounds with CHOP inh; CHO-CHOP promoter luciferase reporter, tunicamycin-induced, luminescence; inhibition, % at 10 µM; hit rate 45% among 2,100; AID 504437;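 active = mean of three repeat readings of reporter signal inhibition above a set limit, cut at about 70% in these data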;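 also: 0% = tunicamycin plus vehicle and 100% = wells lacking tunicamycin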
# The depositor's hits bear a star; . = no result shown. Shown is part of a subset that was picked to be rich in hits.
SMILES,B2AR ag,CHOP inh,CHOP UPR activ,XBP1 UPR activ,VLA-4 inh,CHOP inh conf
COC(=O)c1cc(CNC(=O)c2ccccc2OCc2c(C)noc2C)ccc1OC,9,.,0,-3,-23,.
CS(=O)(=O)c1nc(-c2ccccc2)cc(C(F)(F)F)n1,40,.,-1,-1,34,117*
COc1ccc(N2C(=O)CC(Sc3nnnn3-c3ccc(F)cc3)C2=O)cc1 (stereo unspecified),17,107*,4,-8,-6,134*
CCCCS(=O)(=O)/C=C\C1C2C=CC(C2)C1S(=O)(=O)CCCC (stereo unspecified),-2,9,0,-1,1,.
CC/C(=N\Nc1ccccc1[N+](=O)[O-])c1ccc(O)cc1,0,100*,2,-1,-2,26
CCOC(=O)CN1C(=O)C2(OCCCO2)c2cc(Br)ccc21,-1,.,-2,-6,-2,.
C=CCOC(=O)C1=C(C)NC(SCC(N)=O)=C(C#N)C1c1ccc(C)cc1 (stereo unspecified),0,19,1,-2,6,.
CN1CCN(C2=C(Cl)C(=O)C(c3cnc(N4CCCCC4)s3)=C(Cl)C2=O)CC1,8,100*,-1,-8,24,-18
COc1ccc(CC(=O)Nc2cccc(-c3nnc(-c4cccc(C)c4)o3)c2)cc1OC,17,.,-5,-7,-21,113*
CC(C)(C)OC(=O)C[C@H]1C/C=C\C[C@H](CC(=O)N(CCO)Cc2ccccc2)C(=O)N2CCC[C@H]2COC1=O,-4,.,1,0,2,.
O=C(OCn1ncc(Br)c(Br)c1=O)c1ccccc1Cl,49*,111*,-11,-8,35,124*
Cc1ccccc1C(=O)Oc1ccc(-c2csnn2)cc1,-2,-17,3,6,2,.
O=C(NC(NC(=S)Nc1cccc(C(=O)O)c1)C(Cl)(Cl)Cl)OCc1ccccc1 (stereo unspecified),0,-5,1,-3,0,.
C=CCn1c(SCC(=O)NC(=O)NCc2ccco2)nc2sc(C)c(C)c2c1=O,-5,104*,2,2,4,30
CCCOc1ccccc1C1CC(=O)NC(C)=C1C(=O)OCC(C)C (stereo unspecified),-9,99*,2,1,-3,116*
CCOc1ccc(/C=N/N(C)c2ccccc2)cc1OC,7,100*,2,3,10,3
O=C1CC(c2ccco2)CC(O)=C1C=Nc1ccccc1-c1ccccc1 (stereo unspecified),-3,104*,2,-7,3,95*
COc1cccc(NC(=O)CSc2nnc(-c3cc(C)n(-c4ccccc4)c3C)o2)c1,-5,98*,-8,-4,-9,85*
COc1cc(S(=O)(=O)Nc2ccccc2)ccc1N=Cc1c(C)[nH]n(-c2ccc(C)cc2)c1=O,.,49,2,1,-17,.
O=C(Nc1ccc(Cl)cc1)Nc1ccc(Br)cn1,-6,.,5,-2,4,.
CCOC(=O)Cc1nnc2c(Nc3ccc(Cl)cc3)nc3nonc3n12,11,105*,1,0,32,61
O=C(Nc1cccc2ccccc12)NC1CCCCC1O (stereo unspecified),-6,.,-2,-4,2,.
CCCCOC(=O)Cn1c(=O)n(CC(=O)OCCCC)c2ccccc21,23,2,-2,-4,-15,.
CCCOc1ccc(N2C(=O)CC(SC(=NC)Nc3ccc(F)cc3)C2=O)cc1 (stereo unspecified),-4,100*,-1,0,-6,100*
C[C@@]12C(=O)N(CC3CC3)CC(=O)N1[C@H](C1CC1)[C@@H]1C(=O)N(c3ccccc3)C(=O)[C@@H]12,-2,.,0,0,15,.
SMILES,B2AR ag,CHOP inh,CHOP UPR activ,XBP1 UPR activ,VLA-4 inh,CHOP inh conf
CCC(C)[C@@H](NC(=O)OC(C)(C)C)c1nnc(S(=O)(=O)Cc2cccc(C)c2)o1 (stereo partly specified),33,106*,.,.,.,107*
Cc1cc(N/N=C/c2ccc(O)c(C)c2O)nc(-c2ccccc2O)n1,24,107*,.,.,19,28
CCN(CC)CCNc1ccc(C)c2sc3ccc(O)cc3c(=O)c12,-24,.,.,.,.,.
CC1=NNC(=O)/C1=C\c1cn(-c2ccccc2)nc1-c1ccc(F)cc1,108*,106*,.,.,.,119*
O=C(Oc1oc(-c2ccco2)nc1C=Nc1ccccc1)c1ccoc1,0,109*,2,2,23,-5
Cc1[nH]c(C(=O)O)c(C)c1C(=O)OC(C)C,-9,12,2,0,-3,.
Nn1c(SCC(=O)Nc2ccccc2Oc2ccccc2)nnc1C1CC1,-6,.,1,2,.,.
Oc1ccc(F)cc1-c1cc(-c2ccc3c(c2)OCCO3)n[nH]1,17,99*,2,1,15,4
Cc1ccccc1NC(=S)NC1(C)CCS(=O)(=O)C1 (stereo unspecified),9,10,1,-1,9,.
Cc1sc2ncnc(N=Nc3c(O)[nH]c4ccccc34)c2c1C,-26,-5,14,8,-66,.
CCOC(=O)c1ccc(NC(=O)c2nc[nH]c2C(=O)N[C@@H](CC(C)C)C(=O)OC(C)(C)C)cc1,13,25,2,2,-18,.
CCc1nnc(NC(=O)c2cc(C)oc2C)s1,-1,.,4,-4,29,.
CCOc1cccc(CNc2ccc(O)cc2)c1OCc1ccc(Cl)cc1Cl,3,101*,0,-1,11,112*
CCCCn1c(NS(=O)(=O)c2ccc(C)cc2)c(S(=O)(=O)c2ccccc2)c2nc3ccccc3nc21,23,104*,.,.,14,89*
CCOc1ccc2nc(-c3ccccc3)nc(SCC(=O)Nc3ncc(C)s3)c2c1,-4,98*,19,21,-6,-15
CC(OC(=O)c1ccco1)C(=O)NCc1ccc2c(c1)OCO2 (stereo unspecified),11,.,0,0,-9,.
CN(Cc1ccccc1C#N)S(=O)(=O)c1cccs1,5,.,0,3,10,.
Cc1nn(Cc2ccc(Cl)cc2)c(C)c1NC(=O)c1cc(-c2ccc3c(c2)OCO3)on1,9,102*,0,-3,14,62
COc1ccc(N=CC2=C(O)c3ccccc3C2=O)c(OC)c1,10,100*,-9,-11,13,133*
COc1ccc(OCCOC(=O)CCS(=O)(=O)c2ccc(C)cc2)cc1,-1,.,-1,0,9,.
